Assay results pooled from the literature.
Organism: Staphylococcus aureus
Effect on: microbial growth

| SMILES | test | system | conditions | MIC |
| --- | --- | --- | --- | --- |
| O=C1NC(=O)/C(=C\c2ccc3nccnc3c2)S1 |  | NCTC8325 |  | > 30 µM |
| CCn1cc(C(=O)O)c(=O)c2cc(F)c(N3CCNCC3)cc21 | broth dilution | ATCC11632 | 18 h | < 5 µg/mL |
| COC(=O)c1ccc2c(C(=Nc3ccc(N(C)C(=O)CN4CCN(C)CC4)cc3)c3ccccc3)c(O)[nH]c2c1 |  | NCTC8325 |  | > 30 µM |
| c1ccc2c(-c3nc4ccccc4[nH]3)c3ccccc3cc2c1 | broth dilution | ATCC29213 MSSA |  | 32 µg/mL |
| CCOC(=O)/C(C#N)=C(\O)c1ccc(NC(=O)c2cccs2)cc1 |  |  |  | > 128 µg/mL |
| C[C@@H](O)[C@H]1C(=O)N2C(C(=O)O)=C(S[C@@H]3CN[C@H](C(=O)N(C)C)C3)[C@H](C)[C@H]12 | broth dilution | KCTC1621 | 16 h | 8 µM |
| CSc1nc2nnnc(O)c2s1 |  |  |  | > 128 µg/mL |
| O=C(O)CN1C(=O)/C(=C/c2ccc(-c3ccc(N(c4ccccc4)c4ccccc4)cc3)cc2)SC1=S | broth dilution | ATCC25923 |  | 3.9 µg/mL |
| CC(C)Oc1c(NC(=O)c2ccc(NC(=O)[C@H](CC(N)=O)NC(=O)c3ccc(NC(=O)c4cccc(N)c4)cc3)cc2)ccc(C(=O)Nc2ccc(C(=O)O)cc2)c1O |  | ATCC29213 |  | > 64 µg/mL |
| Cc1ccc2nc(-c3c(F)cccc3Cl)[nH]c2c1 | broth dilution | ATCC29213 MSSA |  | 64 µg/mL |
| CC(C)Oc1c(NC(=O)c2ccc(NC(=O)[C@H](CC(N)=O)NC(=O)c3ccc(NC(=O)c4ccc(C#N)cc4)cc3)cc2)ccc(C(=O)Nc2cc(C(=O)O)n(C)c2)c1O |  | ATCC29213 |  | 64 µg/mL |
| COc1cccc2cc(-c3nc([C@H]4CC[C@H](C(=O)O)CC4)n4ncnc(N)c34)[nH]c12 |  | NCTC8325 |  | > 30 µM |
| COc1cccc(OC)c1C(=O)N[C@@H]1C(=O)N2[C@@H]1SC(C)(C)[C@@H]2C(=O)O | broth dilution | BAA1707 MRSA | drug-resistant strain | 18.8 µM |
| CC1CCN(CCCN2/C(=C/c3cc[n+](C)c4ccccc34)Sc3ccccc32)CC1.[I-] | broth dilution | ATCCBAA44 |  | 2 µg/mL |
| O=[N+]([O-])c1cccc(-c2nc3ccccc3[nH]2)c1 | broth dilution | ATCC29213 MSSA |  | 64 µg/mL |
| CC(C)Oc1c(NC(=O)c2ccc(NC(=O)[C@H](CC(N)=O)NC(=O)c3ccc(C#Cc4ccc(C#N)cc4)cc3)cc2)ccc(C(=O)Nc2ccc(C(=O)O)cc2)c1O |  | ATCC29213 |  | ≤ 0.03 µg/mL |
| CSc1ccc(-c2nc3ccc(C)cc3[nH]2)cc1 | broth dilution | ATCC29213 MSSA |  | 16 µg/mL |
| CC(=O)NC[C@H]1CN(c2ccc(N3CCOCC3)c(F)c2)C(=O)O1 | broth dilution | MRSA NRS383 USA200 | drug-resistant strain | 2 µg/mL |
| CO[C@H]1C[C@@H]2CC[C@@H](C)[C@@](O)(O2)C(=O)C(=O)N2CCCC[C@H]2C(=O)O[C@H]([C@H](C)C[C@@H]2CC[C@@H](OCCO)[C@H](OC)C2)CC(=O)[C@H](C)/C=C(\C)[C@@H](O)[C@@H](OC)C(=O)[C@H](C)C[C@H](C)/C=C/C=C/C=C/1C |  | NCTC8325 |  | > 30 µM |
| C=CC1(C)CC(OC(=O)CSCCCCCN(C)C)C2(C)C(C)CCC3(CCC(=O)C32)C(C)C1O (stereo not shown) |  |  |  | 0.5 µg/mL |

| SMILES | test | system | conditions | MIC |
| --- | --- | --- | --- | --- |
| C/C=C(\C)c1cc(O)c(C)c(OC(=O)c2c(C)c(Cl)c(O)c(Cl)c2O)c1 | broth dilution | 16339 |  | 8 µg/mL |
| O=C1NC(=O)C(Cc2ccc(O)cc2)S1 (stereo not shown) |  |  |  | > 128 µg/mL |
| O=C1NC(=S)N/C1=C\c1ccc(-c2ccc(N(c3ccccc3)c3ccccc3)cc2)c2ccccc12 | broth dilution | ATCC6538 |  | > 1000 µg/mL |
| COc1c(C)c(OS(=O)(=O)c2ccc3ccccc3c2)c(C)c(O)c1C(=O)/C=C/c1ccccc1 | broth dilution | ATCC25923 |  | 2500 µg/mL |
| NC[C@H]1O[C@H](O[C@H]2[C@H](O)[C@@H](O[C@H]3O[C@H](CO)[C@@H](O)[C@H](N)[C@H]3O)[C@H](N)C[C@@H]2N)[C@H](N)C[C@@H]1O |  | 129 | clinical isolate | > 100 µM |
| CC1(C)S[C@@H]2[C@H](NC(=O)[C@H](N)c3ccccc3)C(=O)N2[C@H]1C(=O)O | broth dilution | ATCC25923 | 16 h | 0.15 µg/mL |
| CC(C)Oc1c(NC(=O)c2ccc(NC(=O)[C@H](CC(N)=O)NC(=O)c3ccc(NC(=O)c4ccc(C#N)c(F)c4)cc3)cc2)ccc(C(=O)Nc2ccc(C(=O)O)cc2)c1O |  | ATCC29213 |  | 2 µg/mL |
| Cc1ccccc1NCc1ccc(Oc2ccccn2)cc1 |  |  |  | 1.6 µg/mL |
| C/C=C(\C)c1cc(O)c(C)c(OC(=O)c2c(C)cc(O)c(Cl)c2O)c1 | broth dilution | 745524 |  | 8 µg/mL |
| O=C(O)CN1C(=O)/C(=C/c2ccc(-c3ccc(N(c4ccccc4)c4ccccc4)cc3)c3ccccc23)NC1=S | broth dilution | ATCC43300 |  | > 1000 µg/mL |
| C/C=C(\C)c1cc(OC(=O)c2c(C)c(Cl)c(O)c(Cl)c2O)c(C)c(O)c1C(=O)O | broth dilution | CCARM3090 |  | 64 µg/mL |
| O=C(CCCCCC[P+](c1ccccc1)(c1ccccc1)c1ccccc1)Nc1ccc(O)c(O)c1.[Br-] | broth dilution | ATCC43300 MRSA | 18 h | > 32 µg/mL |
| Cc1cc(/C=C2\Sc3ccccc3N2CCCN2CCCCC2)c2ccccc2[n+]1C.[I-] | broth dilution | ATCCBAA44 |  | 8 µg/mL |
| CCCCCCC#Cc1cncc(-c2nnc(SCc3ccc(Cl)c(F)c3)n2C)c1 |  | MRSA | drug-resistant strain | ≥ 20 µg/mL |
| CC(C)Oc1c(NC(=O)c2ccc(NC(=O)[C@H](CC(N)=O)NC(=O)c3ccc(NC(=O)c4ccc(C#N)s4)cc3)cc2)ccc(C(=O)Nc2ccc(C(=O)O)cc2)c1O |  | ATCC29213 |  | 0.25 µg/mL |
| Cc1ccc2nc(-c3ccc(Cl)cc3)n(Cc3ccccc3Cl)c2c1 | broth dilution | ATCC29213 MSSA |  | 64 µg/mL |
| COC(=O)Nc1ccc(-c2nc(N3CCOCC3)c3cnn(C4CCN(Cc5cccnc5)CC4)c3n2)cc1 |  | NCTC8325 |  | > 30 µM |
| C/C=C(\C)c1cc(OC(=O)c2c(O)c(C)c(O)c(Cl)c2/C(C)=C/C)c(C)c(O)c1C(=O)O | broth dilution | CCARM3090 |  | 64 µg/mL |
| c1cncc(CN2CCC(n3ncc4c(N5CCOCC5)nc(-c5ccc6[nH]ccc6c5)nc43)CC2)c1 |  | NCTC8325 |  | > 30 µM |
| CCCCCCCCCC(=O)Oc1c(C)c(O)c(C(=O)/C=C/c2ccccc2)c(OC)c1C | broth dilution | ATCC25923 |  | > 5000 µg/mL |

| SMILES | test | system | conditions | MIC |
| --- | --- | --- | --- | --- |
| O=[N+]([O-])c1ccc(O)c2ncccc12 | broth dilution | ATCC29213 |  | 2 µg/mL |
| CN[C@H](CC(C)C)C(=O)N[C@H]1C(=O)N[C@@H](CC(N)=O)C(=O)N[C@H]2C(=O)N[C@H]3C(=O)N[C@H](C(=O)N[C@H](C(=O)O)c4cc(O)cc(O)c4-c4cc3ccc4O)[C@H](O)c3ccc(c(Cl)c3)Oc3cc2cc(c3O[C@@H]2O[C@H](CO)[C@@H](O)[C@H](O)[C@H]2O[C@H]2C[C@](C)(N)[C@H](O)[C@H](C)O2)Oc2ccc(cc2Cl)[C@H]1O |  | 10 |  | 2.2 µg/mL |
| NC[C@@H]1O[C@H](O[C@H]2[C@@H](O)[C@H](O[C@@H]3[C@@H](O)[C@H](N)C[C@H](N)[C@H]3O[C@H]3O[C@H](CN)[C@@H](O)[C@H](O)[C@H]3N)O[C@@H]2CO)[C@H](N)[C@@H](O)[C@@H]1O |  | NEWMAN |  | 5 to 10 µg/mL |
| CC(C)Oc1c(NC(=O)c2ccc(NC(=O)[C@H](CC(N)=O)NC(=O)c3ccc(NC(=O)C(C)Oc4ccc(C#N)cc4)cc3)cc2)ccc(C(=O)Nc2ccc(C(=O)O)cc2)c1O (stereo partly shown) |  | ATCC29213 |  | > 64 µg/mL |
| CNc1cccc2cc(C(=O)NCCc3cccc(C(=O)O)c3)c(=O)[nH]c12 |  | ATCC29213 |  | > 64 µg/mL |
| CSc1nc(Cl)cc(Sc2nnc(-c3cc(C(F)(F)F)cc(C(F)(F)F)c3)[nH]2)n1 |  | 83254 |  | 2.1 µM |
| Cc1cc(=O)[nH]n1C(=O)c1ccc(-n2c(C)ccc2C)cc1 | broth dilution | ATCC11632 | 18 h | 125 µg/mL |
| CC1(C)S[C@@H]2[C@H](NC(=O)[C@H](N)c3ccccc3)C(=O)N2[C@H]1C(=O)O | broth dilution | 16162 |  | 16 µg/mL |
| O=C1NC(=S)S/C1=C\c1ccc(-c2ccc(N(c3ccccc3)c3ccccc3)cc2)c2ccccc12 | broth dilution | ATCC6538 |  | 500 µg/mL |
| COc1ccc(-c2nc3ccc(C)cc3[nH]2)cc1OC | broth dilution | ATCC29213 MSSA |  | 128 µg/mL |
| CC(=O)NCN1N=C(C)C(=NNn2c(-c3ccccc3)nc3ccccc3c2=O)C1=O | broth dilution |  | 24 h | 59.9 µM |
| CCc1cnn2c(NCc3ccc[n+]([O-])c3)cc(N3CCCC[C@H]3CCO)nc12 |  | NCTC8325 |  | > 30 µM |
| c1ccc(NCc2ccc(Oc3ccccn3)cc2)cc1 |  |  |  | 1.8 µg/mL |
| O=C(O)CN1C(=O)/C(=C/c2ccc(-c3ccc(N(c4ccccc4)c4ccccc4)cc3)cc2)NC1=S | broth dilution | ATCC25923 |  | 3.9 µg/mL |
| Cc1ccc2nc(-c3cc(Br)ccc3O)[nH]c2c1 | broth dilution | ATCC29213 MSSA |  | 64 µg/mL |
| O=C1NN=C(N=Cc2ccc(O)cc2O)C1=NNn1c(-c2ccccc2)nc2ccccc2c1=O | broth dilution |  | 24 h | 107 µM |
| C=CCn1c(-c2ccc(Cl)c(Cl)c2)nc2ccccc21 | broth dilution | ATCC29213 MSSA |  | 64 µg/mL |
| O=C(Nc1ccc2c(c1)OC(F)(F)O2)Nc1ccc(Cl)c(C(F)(F)F)c1 |  | NCTC8325 |  | 0.3 µM |
